Measured values collected from several papers.
Each line is one published result; the experiments were not run side by side.
Target: Serine/threonine-protein kinase PAK 6 (PAK6, Homo sapiens, UniProt Q9NQU5)

| Structure (SMILES) | assay | setting | measurement | value |
| --- | --- | --- | --- | --- |
| CCS(=O)(=O)c1cc2cc(C[C@@](O)(CC(C)(C)c3ccc(F)cc3C(N)=O)C(F)(F)F)[nH]c2cn1 | cell-free assay, competition with immobilised ligand | 1 µM | remaining binding | 77% |
| CCCS(=O)(=O)Nc1ccc(F)c(C(=O)c2c[nH]c3ncc(-c4ccc(Cl)cc4)cc23)c1F | enzyme activity, inhibitor | 1 µM | inhibition | < 20% |
| COc1cc(/C=C/C(=O)CC(=O)/C=C/c2ccc(O)c(OC)c2)ccc1O | enzyme activity, inhibitor | 1 µM | activity vs control | 82% |
| CCC(=N\O)/C(C)=C/c1ccc(F)cc1 | cell-free assay, competition with immobilised ligand | 1 µM | remaining binding | 100% |
| FC(F)(F)Oc1cccc(-c2cnc3ccc(-c4ccncc4)nn23)c1 | enzyme activity, inhibitor, radiometric | 5 µM | activity vs control | 90% |
| CC(C)(C)C(=O)c1sc(NC2CCCCC2)nc1N | enzyme activity, inhibitor | 10 µM | remaining activity | 98% |
| Cc1ccc(C(=O)Nc2ccc(CN3CCN(C)CC3)c(C(F)(F)F)c2)cc1C#Cc1cnc2cccnn12 | enzyme activity, inhibitor | 23.5 nM | remaining activity | 84% |
| Cc1cnc(NC2CCOCC2)nc1-n1cnc(C(=O)NC(CN)c2cc(F)cc(Cl)c2)c1 (centres unmarked) | enzyme activity, inhibitor, radiometric | 1 µM | remaining activity | 70% |
| O=C1Nc2ccc(Cl)cc2C1=Cc1cc(Cl)c(O)c(Cl)c1 | cell-free assay | 0.5 µM | remaining signal | 97% |
| COc1cc2ncnc(Nc3ccc(Oc4ccccc4)c(C)c3C)c2cc1OC | enzyme activity, inhibitor | 1 µM | inhibition | -6% |
| Nc1nc(Nc2ccc(S(N)(=O)=O)cc2)nn1C(=O)c1c(F)cccc1F | cell-free assay | 0.5 µM | remaining signal | 101% |
| Oc1cccc(-c2nc(N3CCOCC3)c3oc4ncccc4c3n2)c1 | enzyme activity, inhibitor | 10 µM | remaining activity | 108% |
| CO[C@H]1CC[C@H](CNc2ccc(S(=O)(=O)NC(=O)c3ccc(N4CCN(CC5=C(c6ccc(Cl)cc6)CC(C)(C)CC5)CC4)cc3Oc3cnc4[nH]ccc4c3)cc2[N+](=O)[O-])CC1 | cell-free assay, competition with immobilised ligand | 1 µM | remaining binding | 75% |
| Nc1ncnc2occ(-c3ccc(NC(=O)Nc4cc(C(F)(F)F)ccc4F)cc3)c12 | cell-free assay, inhibitor | 20 µM | remaining signal | 53% |
| O=C1CCc2cc(Nc3cc(OC4CCOCC4)c([N+](=O)[O-])cc3Cl)ccc2N1 | cell-free assay, competition with immobilised ligand | 1 µM | remaining binding | 86% |
| O=C(Nc1cnn(-c2csc(C(=O)NC3COC3)c2)c1)Nc1c(F)cccc1Cl | enzyme activity, inhibitor | 5 µM | remaining activity | 92.9% |
| O=C(NCc1ncc(C(F)(F)F)cc1Cl)c1ccc2c(c1)C1(CCS(=O)(=O)CC1)[C@H](C1CC1)N2S(=O)(=O)c1ccc(F)cc1 | cell-free assay, competition with immobilised ligand | 1 µM | remaining binding | 100% |
| CCN(CC)CCNC(=O)c1c(C)[nH]c(/C=C2\C(=O)Nc3ccc(F)cc32)c1C | enzyme activity, inhibitor | 0.3 µM | inhibition | -11% |
| CNC(=O)c1ccc(Nc2ncc(C(F)(F)F)c(NCc3nccnc3N(C)S(C)(=O)=O)n2)cc1 | cell-free assay, competition with immobilised ligand | 0.1 µM | remaining binding | 100% |
| CC(C)(O)[C@H]1CC[C@H](Nc2ccc3ncc(-c4cccc(C(F)(F)F)c4)n3n2)CC1 | enzyme activity, inhibitor | 1 µM | remaining activity | 101% |
